Bioassay records from PubChem.
KCNK9 inh = human KCNK9 channel inhibition | HEK293 KCNK9, FluxOR thallium flux fluorescence; active compounds read low | B-score at 10 µM | AID 488922 | 310,000 compounds, 1.2% hits;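 active = ratio B-score over 3 SD below the library mean, with starting fluorescence within 5 SD of its mean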;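 note: negative B-score means less thallium flux so channel inhibition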
KCNQ1 block = blocks the human KCNQ1 potassium channel | AID 2642 | B-score at 10 µM | 310,000 compounds, 1.3% hits | CHO-K1 KCNQ1, FluxOR thallium flux fluorescence; active compounds read high | P51787;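 active = compounds whose thallium flux B-score, printed positive for inhibition, exceeds three library SD while starting fluorescence stays within three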;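 note: channel opened by potassium depolarization with thallium stimulus after 20 min compound exposure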
KCNK3 inh = human KCNK3 channel inhibition, primary screen; O14649; CHO-KCNK3 thallium flux, FluxOR fluorescence; active compounds read low; B-score at 10 µM; 340,000 compounds, 0.84% hits;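 active = B-score under library mean minus 4 SD, starting fluorescence ratio at most library mean plus 5 SD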;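 note: more negative B-score means stronger inhibition of thallium flux through KCNK3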
KCNQ1 pot = potentiates or activates the human KCNQ1 potassium channel; CHO-K1 KCNQ1, thallium flux FluxOR fluorescence; active compounds read high; AID 2648; P51787; 310,000 compounds, 0.35% hits; B-score at 10 µM;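 active = fluorescence ratio B-score, a plate-corrected score, at least three library SD, with initial intensity B-score within 5 SD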
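Medium – assay buffer, equal DMSO in all wells · Material – CHO-K1 cell line with stable KCNQ1 potassium channel expression · Signal – kinetic FluxOR thallium fluorescence, 10-s 1-Hz baseline, 110-s post-stimulus read · Compound – single concentration per compound, DMSO matched to controls · Schedule – 37 °C overnight plating, 90-min dark dye load, 20-min compound pretreatment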
hERG protect = hERG (human) protection from proarrhythmic block. Q12809. AID 1511. 310,000 compounds, 0.51% hits. CHO-hERG, FluxOR thallium flux, dofetilide IC70 present. activation (rescue from dofetilide block), less the hit threshold, % at 10 µM;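 active = activation above the mean of controls blocked by dofetilide plus 5 SD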;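 note: thallium influx through hERG after potassium depolarization seen as dye fluorescence rise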
PHOSPHO1 inh = PHOSPHO1 (human) inhibition | recombinant PHOSPHO1, absorbance phosphatase assay | inhibition, % at 13.3 µM | 290,000 compounds, 1.1% hits | AID 1565; in the data active = inhibition above about 60%
KCNK9 inh conf = human KCNK9 inhibitor confirmation. HEK293 KCNK9 cells, FluxOR thallium flux fluorescence. 4,900 compounds, 43% hits. inhibition, % at 10 µM. shares compounds with KCNK9 inh;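 active = thallium signal inhibited by more than 5 SD of the compound-free buffer control wells, on both duplicate plates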;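 note: 0% = assay buffer control wells without compound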
Kir2-1 spec = selectivity of KCNK9 modulators against mouse Kir2.1; inhibition, % at 10 µM; AID 492993; Kir2.1 cells, FluxOR thallium flux fluorescence; 4,900 compounds, 4% hits; shares compounds with KCNK9 inh;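 active = thallium signal drop more than 5 SD beyond the mean of the no-compound control wells, seen in both duplicate plates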;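 note: signal is fluorescence rise after thallium addition divided by baseline fluorescence; plate controls were assay buffer only for no effect and full block by chlorpromazine control for full effect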
Target sequence (P35561 whole entry, looked up): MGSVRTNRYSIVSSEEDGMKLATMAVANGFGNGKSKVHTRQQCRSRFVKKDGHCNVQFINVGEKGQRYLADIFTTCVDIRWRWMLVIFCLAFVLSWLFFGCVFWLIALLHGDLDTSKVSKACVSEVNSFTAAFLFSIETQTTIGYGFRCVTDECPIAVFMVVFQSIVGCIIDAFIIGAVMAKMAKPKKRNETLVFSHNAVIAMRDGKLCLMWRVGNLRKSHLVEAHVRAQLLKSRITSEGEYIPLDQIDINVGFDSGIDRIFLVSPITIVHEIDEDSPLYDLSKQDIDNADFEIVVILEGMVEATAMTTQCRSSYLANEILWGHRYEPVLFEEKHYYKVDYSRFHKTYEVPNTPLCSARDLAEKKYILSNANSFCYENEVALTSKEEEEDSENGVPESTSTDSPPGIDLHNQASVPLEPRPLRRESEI
HEK293 Tl ctr = non-induced cell nonspecific activity of KCNK9 modulators. 4,900 compounds, 40% hits. non-induced KCNK9-HEK293, FluxOR thallium flux. inhibition, % at 10 µM. shares compounds with KCNK9 inh. AID 492997;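 active = thallium signal drop beyond 5 SD of the untreated control mean, on both duplicate plates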;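 note: plate controls were buffer only IC0 wells for no effect and SID17386958 at its maximal inhibitory level for full effect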
The depositor's hits bear a star; i = inactive; / = no result shown. Only some compounds are listed: those with a hit (about 4% of all), similar ones and a draw of the others.

SMILES	KCNK9 inh	KCNQ1 block	KCNK3 inh	KCNQ1 pot	hERG protect	PHOSPHO1 inh	KCNK9 inh conf	Kir2-1 spec	HEK293 Tl ctr
Cc1ccc(S(=O)(=O)CC(=O)N2CCCCCC2)cc1	i	i	i	i	-9	7	/	/	/
C#CCSc1nc(-c2ccccc2)cc(C(F)(F)F)c1C#N	-14*	i	i	i	-9	22	37%*	i	26%*
CCOc1ccc(N=C(C)c2ccccc2O)cc1	i	i	i	i	-1	-11	/	/	/
CCOC(=O)C1=C(C)N=c2s/c(=C\c3ccc(OCC(=O)O)c(OC)c3)c(=O)n2C1c1ccc(OC)cc1 (stereo unspecified)	i	i	i	i	-1	18	/	/	/
COc1ccc(Cl)cc1C(=O)Nc1ccccc1N1CCN(C)CC1	i	i	i	i	-23	0	/	/	/
CCOC(=O)C1=C(C)N=c2s/c(=C\c3cccn3C)c(=O)n2C1c1cccc(OC)c1OC (stereo unspecified)	i	i	i	i	-9	-24	/	/	/
Cc1ccc(-n2c(C)cc(C(=O)CSc3n[nH]c(N)n3)c2C)cc1	i	i	i	i	-23	-27	/	/	/
Cc1ccc(C(=O)OCC(=O)N2CCC(C)CC2)cc1S(=O)(=O)N1CCCCC1	i	i	i	i	-9	46	i	i	i
O=C(Nc1nc(-c2cc(Cl)sc2Cl)cs1)c1cccs1	-8.9*	i	-12*	i	-13	31	50%*	i	i
CN(Cc1ccccc1)C(=O)COC(=O)c1ccccc1NS(=O)(=O)c1cccc(N)c1	i	i	i	i	-7	-5	/	/	/
O=C1Nc2ccccc2/C1=N/N=C/c1cccc(O)c1	i	i	i	i	-8	46	/	/	/
COc1cccc(CNC(=S)Nc2ccc(Cl)cc2C)c1	i	i	i	i	-2	/	/	/	/
COCCC1CCCCN1Cc1cn(-c2ccccc2)nc1-c1ccc2c(c1)OCO2 (stereo unspecified)	i	i	i	i	-12	31	i	i	i
Cc1nc(CSc2nsc(/C=C/N(C)C)c2C#N)cs1	i	i	i	i	-9	-28	/	/	/
COc1ccc(N(CC(=O)Nc2cccnc2)S(=O)(=O)c2ccccc2)cc1Cl	i	i	i	i	-10	-29	/	/	/
O=C1C2CCCCC2C(=O)N1Cc1ccccc1 (stereo unspecified)	i	i	i	i	-4	10	/	/	/
O=C(Nc1ccc(F)cc1)Oc1ccccc1N1CCOCC1	i	i	i	i	-10	3	/	/	/
CC1CCCCN1C(=O)CSc1nnc(-c2ccco2)o1 (stereo unspecified)	i	i	i	i	-5	24	/	/	/
CCOC(=O)c1c(/N=C/N(C)C)sc(C(=O)OC)c1C	i	i	i	i	-3	12	/	/	/
O=C(Nc1ccccc1)OCCCc1ccccc1	i	i	i	i	-8	9	i	i	i
CC(C)Cc1cc(C(=O)N2CCCC(C(=O)c3cc(F)ccc3F)C2)no1 (stereo unspecified)	i	i	i	i	-5	50	i	i	i
Cc1nc(CS(=O)(=O)c2ccccn2)sc1C(=O)NNC(=O)c1ccc(Cl)cc1	i	i	i	i	-7	-7	/	/	/
c1ccc2[nH]c(SCc3cn4cccnc4n3)nc2c1	i	i	i	i	-2	-27	/	/	/
O=C(CN1CCc2cc3c(cc2C1)OCCCO3)Nc1cccc(Br)c1	i	i	i	i	-11	44	i	i	i
C/C(=N\NC(=O)c1ccccc1O)C1C(=O)c2ccccc2C1=O	i	11*	i	i	-31	-1	i	i	24%*
SMILES	KCNK9 inh	KCNQ1 block	KCNK3 inh	KCNQ1 pot	hERG protect	PHOSPHO1 inh	KCNK9 inh conf	Kir2-1 spec	HEK293 Tl ctr
Cc1[nH]n(C(N)=S)c(=O)c1N=Nc1cccc([N+](=O)[O-])c1C	i	i	i	i	-9	/	i	i	i
COc1ccccc1Nc1nc(NCCO)c2ccccc2n1	i	i	/	i	-11	9	/	/	/
CCOC(=O)c1csc(NC(=O)CSc2nnnn2-c2ccc(OC)cc2)n1	i	i	i	i	0	9	/	/	/
CC1(C)C=Cc2c(c3c(c4c(=O)c(-c5ccc(O)cc5)coc24)OC(C)(C)CC3)O1	-10*	i	i	i	-7	-94	50%*	i	26%*
COn1c(SCc2ccc(Cl)cc2)nc2ccccc2c1=O	-18*	i	i	i	-21	23	66%*	i	34%*
COc1ccc(C(=O)Nn2c(SCc3cccc([N+](=O)[O-])c3)nc3ccccc3c2=O)cc1	-12*	i	i	i	-13	-4	68%*	i	32%*
CCCCC(=O)Oc1ccccc1C1SCc2cc(C)c(C)cc2CS1	i	i	i	i	-9	18	/	/	/
Cc1ccc(-c2nnc(Sc3nc4ccccc4o3)c3ccccc23)cc1	i	i	i	i	-9	-10	/	/	/
CCOC(=O)C1CSC2(CCC(c3ccccc3)CC2)N1 (stereo unspecified)	i	i	i	i	-11	7	i	i	i
CN1CSC2=C(C#N)C(c3cccc(OCc4ccccc4)c3)CC(=O)N2C1 (stereo unspecified)	i	i	i	i	-7	20	i	i	i
CC(=O)Nc1ccc(Nc2nc(-c3ccccc3)nc3ccccc23)cc1	i	i	i	i	-11	-7	/	/	/
O=C(COC(=O)c1oc2ccccc2c1CSc1ccc(Cl)cc1)NC1CCCC1	-8.1*	10*	i	i	-6	46	32%*	36%*	50%*
N#Cc1cccnc1Nc1cccc(Cl)c1	i	i	i	i	-6	4	/	/	/
O=C(c1ccccc1)c1coc2c1C(=O)c1ccccc1C2=O	i	i	i	i	-13	-83	/	/	/
